PERK inh – human PERK inhibition, primary cell-based screen; Q9NZJ5; CHO PERK-DD fusion, SEAP luminescence translation reporter; inhibition, % at 5.6 µM; 220,000 compounds, 0.17% hits; AID 1416;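 active = inhibition above the mean inhibition of all tested compounds plus 3 SD, set separately per screening campaign, cut at about 2.9% in these data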;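 also: PERK kinase domain activated by AP20187 dimerizer at 100 nM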
TAG inh – reduces triacylglycerol accumulation in H9c2 cells | inhibition, % at 12.5 µM | 230,000 compounds, 0.66% hits | Nile Red lipid (TAG) fluorescence; cells loaded with 200 µM oleic acid;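 active = pattern-corrected inhibition of lipid staining of at least 50% with the nuclear-stain viability signal not falling by more than 50%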
Hck Nef HTS – inhibitors of human Hck kinase activated by Nef; P08631; Recombinant Hck-YEEI plus Nef, Z-Lyte FRET kinase assay; inhibition, % at 20 µM; 220,000 compounds, 0.68% hits; AID 463187;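 active = Hck-Nef kinase inhibition above about 50%, limit read from the data; inactive = inhibition below that limit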
Rad51 HR inh – Rad51 (human) homologous recombination inhibition; Q06609; hRad51 DNA strand exchange, fluorescence dequenching; inhibition, % at 10 µM; 200,000 compounds, 0.085% hits;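 active = inhibition above 40% at the single screening dose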
Target sequence (Q06609 whole entry, looked up): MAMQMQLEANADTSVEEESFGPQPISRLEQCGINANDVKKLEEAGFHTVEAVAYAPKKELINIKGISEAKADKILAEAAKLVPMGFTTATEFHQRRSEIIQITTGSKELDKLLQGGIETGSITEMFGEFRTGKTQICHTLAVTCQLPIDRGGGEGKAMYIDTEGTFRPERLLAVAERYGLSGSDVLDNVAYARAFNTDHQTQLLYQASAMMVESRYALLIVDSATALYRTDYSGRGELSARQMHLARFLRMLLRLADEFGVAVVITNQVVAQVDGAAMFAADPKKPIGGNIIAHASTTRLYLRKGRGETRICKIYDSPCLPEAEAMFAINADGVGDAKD
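System: hRad51 filaments on single-stranded DNA; reagent: Fluorescein- and BHQ1-tagged 47-mer duplex; compound dosing: one concentration, 10 µM final; timing: filaments 15 min 37 °C, then compound 30 min; measured by: fluorescein emission 520 nm, excitation 485 nm; benchmarks: per-plate controls and blanks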
Mdm2 ligase inh – blocks human Mdm2 ubiquitin ligase activity; Q00987; cell-based MDM2 ubiquitination luciferase reporter, 2 h; 0 = plate control, 100 = twice control, blank-subtracted; signal enhancement, % at 5 µM; 210,000 compounds, 0.11% hits; AID 1230;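 active = signal enhancement of 30% or more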;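 also: luminescence tracks abundance of the self-degrading MDM2-luciferase fusion protein; higher signal means inhibition of MDM2 E3 ligase activity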
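Assay system: stable mammalian line carrying autodegrading MDM2–luciferase fusion reporter; amount: 2000 cells seeded into each well; buffer or medium: DMEM; benchmarks: plate control and blank wells; signal: luciferase luminescence; timing: 2 h compound exposure at 37 °C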
PKD1 kinase inh – PKD1 (human) kinase inhibition | Q15139 | PKD1 kinase fluorescence polarization assay | inhibition, % (test concentration not listed) | 200,000 compounds, 0.056% hits; in the data active = inhibition above about 50%
Numbers stand for hits; – = inactive; · = no result given; + = active, no number. Shown are actives, neighbours in structure and some others; about 1.3% of the full set was active somewhere.

SMILES	PERK inh	TAG inh	Hck Nef HTS	Rad51 HR inh	Mdm2 ligase inh	PKD1 kinase inh
Cc1nc2cc(N3CCN(C)CC3)c(NC(=O)Cc3ccccc3)cc2c(=O)n1Cc1ccccc1	–	–	–	–	–	–
N#Cc1cc([N+](=O)[O-])cnc1N(CCO)CCO	–	–	–	–	–	–
CCCNC(=O)c1cc(C2CCCN(C(=O)c3ccccc3)C2)on1 (stereo unspecified)	·	–	·	·	·	·
COCCSc1nnc(-c2cccc(C#N)c2)n1C	3.3	·	–	–	–	–
CCOC(=O)C1CCCN1C(=O)c1ccc(OC)c(Br)c1 (stereo unspecified)	–	–	–	–	–	–
COc1cc(C(=O)Nc2cccc(C)c2C)c(Br)c(OC)c1OC	–	·	–	48.5	–	–
O=c1c2c(-c3ccccc3)csc2nc2c3ccccc3c(NCCN3CCOCC3)nn12	–	100.5	–	–	–	–
CC(C)OC(=O)c1cccc(NC(=O)CSc2nnc(N)s2)c1	–	–	–	–	–	–
CCCCCCc1cc2cc(S(=O)(=O)c3ccc(Cl)cc3)c(=O)oc2cc1O	–	–	110	–	·	–
COc1cc(C2Nc3ccc4ncccc4c3C3=C2C(=O)CCC3)cc(OC)c1OC (stereo unspecified)	–	–	–	–	–	–
Oc1ccccc1CNc1ccc(OC(F)(F)F)cc1	–	·	–	·	–	–
COc1ccc(-c2c(C#Cc3ccsc3)c3cc(-c4ccc(OC)nc4)ccc3n2C)cc1	·	–	·	·	·	·
CN(C)c1nc(=NCc2ccco2)ss1	–	·	–	–	36.5	·
NNc1nc(Nc2ccc([N+](=O)[O-])cc2)nc(N2CCCCCC2)n1	·	–	·	·	·	·
CC(C)S(=O)(=O)NC(=O)C1(C)CCN1C(=O)Cc1ccccc1Cl (stereo unspecified)	·	–	·	·	·	·
CCN(CC)c1ccc(/C=N\NC(=O)c2cccc3cc[nH]c23)cc1	–	–	–	·	–	·
Cc1noc(C)c1CSc1nc2ccccc2c(=O)n1-c1ccccc1	–	–	–	–	–	–
COC(=O)C1=CN(C(C)C)C=C(C(=O)OC)C1c1cc(Br)c(OC)c(OC)c1	–	·	61	–	–	–
CNC(=O)c1cc2c(=O)n3cccc(C)c3nc2n(C(C)C)c1=N	–	–	172.4	–	–	–
CCC(C)NS(=O)(=O)c1ccc(OCC(=O)NCc2ccccn2)cc1 (stereo unspecified)	3.2	–	–	–	–	–
CN(C)CCN(C(=O)c1cc(Cl)sc1Cl)c1nc2ccc(F)cc2s1	–	·	–	–	–	–
O=C(NCC(c1cccs1)N1CCOCC1)c1cccnc1 (stereo unspecified)	·	–	·	·	·	·
CC(=O)Nc1ccc(S(=O)(=O)Nc2nc3cc4c(cc3nc2Cl)OCCO4)cc1	–	–	89.1	–	–	·
c1ccn2c(c1)nc1c2nc2ccccn21	–	·	66.0	–	–	–
Cc1c(O)nc2sc3ccccc3n2c1=O	4.4	·	–	–	–	·
SMILES	PERK inh	TAG inh	Hck Nef HTS	Rad51 HR inh	Mdm2 ligase inh	PKD1 kinase inh
COCCCn1c(=N)c(C(=O)NCC2CCCO2)cc2c(=O)n3ccccc3nc21 (stereo unspecified)	–	–	+	–	–	–
CC(=O)Oc1cc2oc(=O)c3c(c2cc1Cl)CCC3	–	·	111.2	–	–	–
CCOC(=O)C1C(=O)C(=O)N(C(C)C)C1C(=O)OCC (stereo unspecified)	·	–	·	·	·	·
CCCS(=O)(=O)NC(=O)C1(C)CCN(C(=O)c2cc(C)n(C(C)(C)C)n2)C1 (stereo unspecified)	·	–	·	·	·	·
COc1cc(C#Cc2c(-c3cncn3C)n(C)c3ccc(-c4ccc(OC)nc4)cc23)cc(OC)c1	·	103.1	·	·	·	·
CC(C)C[C@H]1CNC(=S)N1CC1CCCN1C[C@H](CC(C)C)N1C[C@H](Cc2ccccc2)N(CC2CCCCCC2)C1=S (stereo partly specified)	·	–	·	·	·	·
CCNC(=O)NC(=O)COC(=O)c1ccccc1SCC(=O)NC(=O)NCC	–	–	109.3	–	–	–
CCN1CCN(Cc2ccc(NC(=O)c3cc(NC(=O)c4cc(C)on4)cc(OC)c3)cc2C(F)(F)F)CC1	·	–	·	·	·	·
COc1cc(OC)nc(C(NC(=O)C2CCN(Cc3ccc(Oc4ccccc4)cc3)CC2)c2ccc(F)cc2)n1 (stereo unspecified)	·	–	·	·	·	·
COc1ccc(OCC(=O)Nc2ccc(NC(=O)c3cccs3)c(OC)c2)cc1	–	–	–	–	–	–
COC(=O)C1=CN(C(C)C)C=C(C(=O)OC)C1c1cccc(OC)c1	–	–	61	·	–	–
Cc1cc(C)c2sc(N(CCCN(C)C)C(=O)c3ccc(S(=O)(=O)N4CCCc5ccccc54)cc3)nc2c1	·	56.4	·	·	·	·
CN(C)CCCN(C(=O)c1ccc(S(=O)(=O)N2CCc3ccccc3C2)cc1)c1nc2ccc(F)cc2s1	·	56.9	·	·	·	·
Cc1nn(-c2ccccc2)c2c1cc1c(=O)n(C)c(=O)nc-1n2-c1ccccc1F	–	–	87	·	–	·
CCN(CC)c1ccc2c(C)c(CO)c(=O)oc2c1	–	–	+	–	–	–
CCOC(=O)c1cc2c(=O)n3ccccc3nc2n(CCCOC)c1=NC(=O)c1cccnc1	–	·	–	·	–	–
CCn1cc(/C=N/NC(=O)COc2cccc3cccnc23)c2ccccc21	–	·	–	–	–	–
CSc1nsc(SCC(=O)Nc2ccc3c(c2)OCCO3)n1	3.1	–	–	–	–	–
CCCCCCc1cc2cc(S(=O)(=O)c3ccc(C)cc3)c(=O)oc2cc1O	–	–	80	–	·	–
O=C(CNC(=O)C1CC1)Nc1ccc(F)c(F)c1F	·	–	·	·	·	·
Cc1nc(N)sc1-c1csc(Nc2ccccc2)n1	–	–	–	–	–	–
COc1ccccc1NC(=O)c1ccccc1S(=O)(=O)c1ccccc1[N+](=O)[O-]	–	–	–	–	–	–
CCN(CC)c1ccc2c(Cl)cc(=O)oc2c1	–	·	66.4	–	–	–
Cc1cccn2c(=O)c3cc(C(=O)NC4CCCCC4)c(=N)n(Cc4ccccc4)c3nc12	·	–	·	·	·	·
CCN(CC)c1ccc2cc(S(=O)(=O)c3ccc(Cl)cc3)c(=O)oc2c1	–	–	–	–	·	–
SMILES	PERK inh	TAG inh	Hck Nef HTS	Rad51 HR inh	Mdm2 ligase inh	PKD1 kinase inh
CCN(C(=O)COC(=O)c1cc([N+](=O)[O-])ccc1N1CCOCC1)c1ccccc1	·	–	·	·	·	·
COc1cc(C(=O)NCC2CCCO2)ccc1OCc1ccc(Cl)cc1Cl (stereo unspecified)	·	–	·	·	·	·
O=C(c1cccc([N+](=O)[O-])c1)N1CCN(c2cccc(Cl)c2)CC1	–	–	–	–	–	–
O=C1NC(=Nc2ccccc2)S/C1=C\C=C\c1ccco1	–	·	–	–	–	–
COc1ccccc1N=c1oc2cc(O)ccc2cc1C(N)=O	–	–	140.3	–	–	–
Cc1ccc(-c2cc(C(F)(F)F)n3ncc(C(=O)NCc4ccco4)c3n2)cc1	–	–	–	–	–	–
O=C(CSc1nnc(Cc2ccccc2)o1)N1CCc2ccccc21	–	–	–	85.3	–	–
CCN(CC)c1ccc2c(C)c(CN3CCOCC3)c(=O)oc2c1	–	–	102	–	–	–
O=C(/C=C/c1ccc(S(=O)(=O)NCc2ccco2)cc1)NCc1cccc(Cl)c1	–	–	–	–	–	–
